Bioassay records deposited in PubChem BioAssay by several laboratories.
MC4R antagonist: human MC4R antagonism in cAMP assay. inhibition, % at 6.5 µM. MC4R-expressing cells, MTII-stimulated cAMP, LANCE TR-FRET. AID 540295. 360,000 compounds, 0.48% hits;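 active means inhibition above its plate's cutoff, the mean of tested wells on that plate plus 3 SD, cut at about 29% in these data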;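 further: 0% = Melanotan II alone and 100% = Melanotan II plus saturating MCL0020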
Target sequence (P32245 whole entry, looked up): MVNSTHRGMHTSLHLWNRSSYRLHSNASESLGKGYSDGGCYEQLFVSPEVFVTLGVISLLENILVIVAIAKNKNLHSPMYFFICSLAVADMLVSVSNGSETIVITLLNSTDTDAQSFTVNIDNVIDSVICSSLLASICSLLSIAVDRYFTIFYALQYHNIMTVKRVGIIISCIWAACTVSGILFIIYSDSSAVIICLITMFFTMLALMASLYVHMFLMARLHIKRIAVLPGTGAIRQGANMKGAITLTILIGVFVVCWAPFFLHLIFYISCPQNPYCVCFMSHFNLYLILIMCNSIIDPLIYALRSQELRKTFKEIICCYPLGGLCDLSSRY
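Assay system: human MC4R-expressing U2OS cells; reagent: Melanotan II stimulation of cells; dosing: 6.5 µM single dose; timing: compound 30 min, challenge 1 h, detection 1 h; signal: TR-FRET cAMP assay; replicates: one well per compound, no replicates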
TAAR1 agonist: human TAAR1 agonism; AID 624467; Q96RJ0; activation, % at 3 µM; CHO RD-HGA16 TAAR1, Fluo-8 calcium fluorescence; vehicle wells 0%, saturating PEA agonist 100%; 360,000 compounds, 0.99% hits;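 active means activation above the mean activation of all test compounds in the run plus 3 SD, cut at about 38% in these data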
Target sequence (Q96RJ0 whole entry, looked up): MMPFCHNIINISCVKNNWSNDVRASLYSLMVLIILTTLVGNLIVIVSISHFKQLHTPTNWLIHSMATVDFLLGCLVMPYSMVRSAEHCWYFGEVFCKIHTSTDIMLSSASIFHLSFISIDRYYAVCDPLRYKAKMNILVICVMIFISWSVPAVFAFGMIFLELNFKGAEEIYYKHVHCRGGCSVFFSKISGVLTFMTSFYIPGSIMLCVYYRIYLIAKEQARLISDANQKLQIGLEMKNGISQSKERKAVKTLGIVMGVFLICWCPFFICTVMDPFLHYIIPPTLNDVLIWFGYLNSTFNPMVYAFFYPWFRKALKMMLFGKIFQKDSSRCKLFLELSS
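Test system: RD-HGA16 (CHO) cells co-expressing Gα16 and hTAAR1 / Benchmarks: DMSO vehicle as 0%, PEA at EC100 as 100% / Repeats: no replicates (n 1) / Measure: % activation from peak over basal fluorescence ratio, DMSO-to-PEA scaled / Timing: 17-24 h plating, Fluo-8 75 min 37 °C, 30 min RT / Technique: kinetic Fluo-8 calcium fluorescence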
m5-HT2A agonist: agonists of mouse serotonin 5-HT2A receptor (HTR2A). P35363. CHO-K1 mHTR2A beta-arrestin complementation, luminescence; percent of 30 µM serotonin response. activation, % at 7.6 µM. 360,000 compounds, 0.66% hits. AID 624169;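 active means activation above a run cutoff, the mean activation of all tested compounds plus 3 SD, cut at about 14% in these data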;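 further: 0% = plate median of compound wells and 100% = 30 µM serotonin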
TAAR1 antag: antagonists of human TAAR1; Q96RJ0; CHO RD-HGA16 TAAR1, Fluo-8 calcium fluorescence, antagonist; inhibition, % at 3 µM; 360,000 compounds, 1.5% hits; AID 624466;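 active means inhibition above a per-plate cutoff, the mean inhibition of test compounds on that plate plus 3 SD, cut at about 49% in these data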;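 further: 0% = DMSO plus EC80 beta-PEA response and 100% = DMSO alone without agonist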
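Test system – hTAAR1-expressing CHO RD-HGA16 cells, Gα16-coupled · Also added – β-PEA at EC80 concentration, post-compound challenge · Compound – 3 µM, single point · Incubation – dye loading 75 min at 37 °C, then 30 min room temperature · Measured by – Fluo-8 intracellular calcium dye fluorescence, real-time kinetic reads · Benchmarks – vehicle and agonist controls · Replicates – singlicate, one well per test compound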
MC4R ag barr: activates human MC4R beta-arrestin recruitment; P32245; U2OS MC4R beta-arrestin complementation, luminescence; percent of melanotan II response, DMSO zero; activation, % at 8.9 µM; 360,000 compounds, 0.98% hits;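 active means activation above a per-plate cutoff, the mean activation of sample wells on that plate plus 3 SD, cut at about 8% in these data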
B2AR ag: activates human beta-2 adrenergic receptor causing internalization; response, % (no concentration beside the values); 340,000 compounds, 0.43% hits; AID 504454; P07550; Am2.2-beta2AR cells, FAP receptor internalization, flow cytometry;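 active means response above a set limit, near 3 SD of response in nonfluorescent compounds, cut at about 42% in these data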
MOR ag counter: OPRM1 agonism in mouse HTR2A counterscreen. AID 624380. shares compounds with m5-HT2A agonist. activation, % at 9.3 µM. U2OS OPRM1 beta-arrestin PathHunter, luminescence; DMSO 0%, DAMGO 9.3 µM 100%. 2,300 compounds, 5.3% hits;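 active means mean activation above the mean of DMSO-only wells plus 3 SD, cut at about 0.5% in these data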
m5-HT2A ag conf: mouse HTR2A agonism confirmed; shares compounds with m5-HT2A agonist; CHO-K1 PathHunter beta-arrestin recruitment, luminescence; DMSO 0%, 30 µM serotonin 100%; activation, % at 7.6 µM; 2,300 compounds, 19% hits;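 active means mean activation across triplicates above the hit threshold derived in the original primary screen, cut at about 15% in these data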
An asterisk follows results filed as active; / = not tested or not shown. Rows were chosen to be rich in hits. Some 4.3% of all compounds tested hit in one or more screens of this group.

SMILES	MC4R antagonist	TAAR1 agonist	m5-HT2A agonist	TAAR1 antag	MC4R ag barr	B2AR ag	MOR ag counter	m5-HT2A ag conf
Cc1cccc(C)c1NS(=O)(=O)c1c(C(=O)N2CCCCC2)c(C)n(C)c1C	18	-1	6	-12	-2	2	/	/
CCN(CC)c1ccc2cc(-c3nnc(-c4ccccc4)o3)c(=O)oc2c1	0	34	-4	40	-2	/	/	/
COc1ccccc1CC(=O)NCCCc1ccccc1	5	-1	13	7	0	-3	/	/
CC12C(=O)N(c3nccs3)C(=O)C1(C)C1CCC2O1 (centres undefined)	5	1	-2	-13	1	/	/	/
O=C(COC(=O)Cn1cc(C(F)(F)F)ccc1=O)Nc1ccccc1	8	-1	9	12	-1	2	/	/
Cc1ccc(SCC(=O)NC(=O)NC(C)C)c(C)c1	13	-1	16*	-26	0	-7	0	5
CCOC(=O)N1CCC(N2CCCC(C(=O)c3ccccc3OC)C2)CC1 (centres undefined)	-1	2	27*	-13	-1	10	-1	54*
CCOC(=O)C1(Cc2cccc(Cl)c2)CCCN(C(=O)c2cc(C)n(C)n2)C1 (centres undefined)	-11	1	17*	-39	-2	-8	-1	-2
Cc1ccc(OCC(=O)NNC(=S)NC(=O)C2CCCCC2)c(C)c1	7	/	-2	/	-6	5	/	/
COc1ccc(F)cc1C(=O)C1CCCN(C(=O)c2ccccc2N(C)C)C1 (centres undefined)	8	-1	-5	-28	1	-5	/	/
COc1ccc(N(C)C(=O)c2ccc(NC(=O)CCS(=O)(=O)c3cccs3)cc2)cc1	4	0	15*	7	0	10	-1	-1
O=C1CC(c2cccc(Cl)c2)C(n2cncn2)C(=O)C1C1NCCc2ccccc21 (centres undefined)	-4	18	16*	-3	-2	-5	-1	-4
O=C(O)c1ccc2c(c1Nc1ccccc1)C(=O)c1ccccc1C2=O	-5	-3	27*	-18	-4	1	0	-6
CCCC1Cc2nc(Cl)c(C#N)cc2CO1 (centres undefined)	11	0	0	0	2	2	/	/
COc1ccc(-c2cnc3c(NC=O)cc(-c4ccc(S(C)(=O)=O)cc4)cn23)cc1OC	-17	6	15*	-42	5	/	0	12
CCOC(=O)C1=CN(CC)S(=O)(=O)NC1c1ccc(C(F)(F)F)cc1 (centres undefined)	21	8	2	-15	2	-2	/	/
Cc1onc(-c2ccccc2)c1C(=O)NNC(=O)c1ccccc1	8	1	2	6	0	5	/	/
O=C(Nc1nnc(-c2ccccc2Cl)o1)c1ccco1	10	6	4	11	-1	-3	/	/
COCCNCC(=O)N1CCCCCC1	8	-1	17*	-21	-1	3	-1	-2
CS(=O)(=O)c1ccc2nc(NC(=O)c3ccc(Cl)cc3)sc2c1	5	13	18*	24	0	20	0	3
Clc1nssc1=Nc1ccccc1	0	/	8	/	-2	2	/	/
COc1cccc(-n2c(SCC(=O)N3CCCCC3)nc3c([nH]c4ccccc43)c2=O)c1	9	1	21*	5	0	-3	-1	-4
C[C@H](CO)N1C[C@H](C)[C@@H](CN(C)C(=O)Nc2cccc(Oc3ccccn3)c2)OCc2cn(nn2)CCCC1=O	/	2	/	11	/	/	/	/
CCCCNc1c(-c2cccnc2)nc2nc(C)cc(C)n12	/	0	20*	-9	/	/	-1	-4
Fc1ccc2nc3[nH]c4ccccc4c3nc2c1	4	7	22*	-10	0	-6	0	-1
SMILES	MC4R antagonist	TAAR1 agonist	m5-HT2A agonist	TAAR1 antag	MC4R ag barr	B2AR ag	MOR ag counter	m5-HT2A ag conf
COc1cc2c(cc1OC)CN(CC(=O)Nc1ccccc1C(=O)NCc1ccccc1)CC2	13	6	-2	32	-1	21	/	/
O=C(C1=C(O)C(=O)N(Cc2ccco2)C1c1cccc(O)c1)c1ccco1 (centres undefined)	16	0	17*	-5	1	-3	0	-5
Cc1ccc(C(=O)N2CCN(Cc3ccc4c(c3)OCO4)CC2)o1	1	0	20*	-2	1	2	-1	12
Cc1cc(N/N=C/c2cccc(Cl)c2)nc(NCc2ccccc2)n1	16	24	-6	-7	-2	10	/	/
Cc1cc(-c2ccccc2)n2ncnc2n1	-2	0	5	2	1	-6	/	/
COC(=O)c1cc(=O)n(Cc2ccc3c(c2)OCO3)c(=Nc2ccc(F)c(Cl)c2)s1	-3	1	14*	-25	0	16	0	0
Nc1nnc(-c2ccccc2[N+](=O)[O-])o1	4	2	26*	-10	-2	3	0	-5
CC(C)Oc1ccc(F)cc1-c1cc(C(=O)Nc2ccc(C(C)(C)C)cc2)[nH]n1	6	0	2	-22	5	/	/	/
COc1cccc(C(=O)Nc2ccc(C(=O)NCC3CCCO3)cc2)c1 (centres undefined)	13	2	-2	-22	-1	3	/	/
Cc1cc(C(=O)N/N=C/c2c(C)[nH]c3ccccc23)n[nH]1	-6	11	-4	-36	-1	6	/	/
CCOc1ccccc1C(=O)OCC(=O)Nc1ccc(N2CCCCC2)cc1	-6	2	-4	5	2	7	/	/
COc1cccc(-c2cnc3c(NC(C)=O)cc(-c4ccc(OC)c(OC)c4)cn23)c1	7	3	-3	-20	7	/	/	/
CCOC(=O)N1CCC(N2C(=O)c3ccc(C(=O)NCc4ccco4)cc3C2=O)CC1	4	1	23*	-7	0	-9	0	-4
